From ChEMBL document CHEMBL1138346, “BINOL-amino acid conjugates as triggerable carriers of DNA-targeted potent photocytotoxic agents” (J Med Chem, 2007) come the findings set out here.

Active and inactive are the calls of the source. No cut-off for these calls is given here.

For data set [1], the system named is LoVo. Briefly: Selectivity index, ratio of CC50 for LoVo cells to EC50 for UV irradiated LoVo cells. Format: functional, Homo sapiens. The gist of the method: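 Ratio CC50/EC50 in LoVo cells; both from MTT after 24 h compound exposure (12 nM–200 µM, 1% DMSO), then 24 h more either in the dark or after 30 min irradiation at 360 nm. Mean of three triplicate experiments.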

A short description of data set [2]: Induction of pBR322 cross-linking after irradiation by alkaline agarose gel assay. Conditions: Escherichia coli. The method in brief:
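pBR322 (0.5 µg/sample) with compound 0.62–80 µM (DMSO stock diluted in water), 50 mM phosphate pH 7.5, irradiated on ice 20 min at 360 nm, 120 W. Run on 1% alkaline agarose (50 mM NaOH, 1 mM EDTA), 12 V, 15–16 h, ethidium bromide stain. Value is lowest concentration giving interstrand cross-link band.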

Data set [3] relates to Escherichia coli. The experiment in a line: Induction of pBR322 cross-linking in absence of irradiation by alkaline agarose gel assay.
Data set [4] has as its system LoVo. The experiment in a line: Cytotoxicity against human LoVo cells after 24 hrs by MTT assay. It counts as functional. The gist of the method:
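Dark cytotoxicity (CC50), LoVo human colorectal adenocarcinoma in DMEM/F-12 1:1 with 10% FBS, 37 °C, 5% CO2. 1.75 × 10^4 cells/well plated overnight; compound 12 nM–200 µM in DMSO (1% final) for 24 h, then washed and fresh medium, kept in dark 24 h more at 37 °C. MTT read at 540 nm; mean of three experiments in triplicate.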
On the technique in general: Formazan colour is commonly taken as a measure of viable cells.

For data set [5], the system named is LoVo. The experiment in a line: Photocytotoxicity against UV irradiated human LoVo cells after 24 hrs by MTT assay. It counts as functional, cell-based. The gist of the method: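 LoVo cells in DMEM/F-12 1:1 with 10% FBS, plated at 1.75 × 10^4 cells/well overnight. Exposed 24 h to 12 nM–200 µM compound (DMSO, 1% final), washed, fresh medium, irradiated 30 min at 360 nm, then 24 h at 37 °C. MTT absorbance at 540 nm, survival relative to solvent controls; EC50 from mean of three experiments in triplicate.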

Data set [6] is described as follows: Partition coefficient, log P of the compound. It counts as physicochemical. Conditions: octanol/water. The gist of the method: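 Calculated log P of neutral form by Crippen fragmentation method.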
Data set [7] has as its system Escherichia coli. The experiment in a line: Induction of pBR322 cross-linking after irradiation at 20 mM at pH 5.5 by alkaline agarose gel assay.
The mark [8] stands for this setting: Homo sapiens, LoVo, light or radiation study, 24 h.

Consider `COC(=O)[C@@H](NCc1cc2ccccc2c(-c2c(O)c(CN[C@H](C(=O)OC)C(C)C)cc3ccccc23)c1O)C(C)C`, for which the “Ratio CC50/EC50” value in the data set with LoVo [1] was found to be 108. The compound also came in with a Minimum concentration for DNA interstrand cross-linking in data set [2] of 5 µM. Moreover, the result in the data set on Escherichia coli [3] was inactive. The same compound registered a CC50 in the data set on LoVo [4] of 14 µM. The EC50 in the data set with LoVo [5] (setting [8]) was found to be 0.13 µM. This compound also came in with a lipophilicity (logP) in data set [6] of 6.15.

`COC(=O)[C@@H]1CCCN1Cc1cc2ccccc2c(-c2c(O)c(CN3CCC[C@H]3C(=O)OC)cc3ccccc23)c1O` (stereo in doubt; (S,S,S)-5) [listing 1 of 2 here]: the “Ratio CC50/EC50” value in the data set with LoVo [1] is more than 900. The EC50 in the data set on LoVo [5] (lovo) is 0.22 µM. In data set [6], this compound gave a logP of 4.81.

In turn, `C[N+](C)(C)Cc1cc2ccccc2c(-c2c(O)c(C[N+](C)(C)C)cc3ccccc23)c1O` gave a Minimum concentration for DNA interstrand cross-linking in data set [2] of 1.25 µM. The result in the data set on Escherichia coli [3] was inactive. For the same compound, in the data set with LoVo [4], the CC50 was more than 200 µM. Also, in the data set on LoVo [5] (setting [8]), the EC50 was more than 200 µM.

Compound `COC(=O)[C@@H]1CCCN1Cc1cc2ccccc2c(-c2c(O)c(CN3CCC[C@H]3C(=O)OC)cc3ccccc23)c1O` (stereo in doubt; (S,S,S)-5) [listing 2 of 2 here] yielded a Minimum concentration for DNA interstrand cross-linking in data set [2] of 20 µM. The result in the data set with Escherichia coli [3] was inactive.

Turning to `COC(=O)[C@H](C)NCc1cc2ccccc2c(-c2c(O)c(CN[C@@H](C)C(=O)OC)cc3ccccc23)c1O`, the “Ratio CC50/EC50” value in the data set with LoVo [1] is given as 0.4. In addition, the Minimum concentration for DNA interstrand cross-linking in data set [2] was more than 40 µM. Moreover, in the data set on Escherichia coli [3], the result was inactive. The compound further gave a CC50 in the data set on LoVo [4] of 1.5 µM. In the data set on LoVo [5] (setting [8]), this compound showed an EC50 of 4 µM. The compound also yielded a logP in data set [6] of 4.38.

With `NCCCC[C@H](NCc1cc2ccccc2c(-c2c(O)c(CN[C@@H](CCCCN)C(=O)O)cc3ccccc23)c1O)C(=O)O`, the result in the data set on Escherichia coli [7] was Active. In data set [2], this compound came in with a Minimum concentration for DNA interstrand cross-linking of 20 µM. Also, the result in the data set with Escherichia coli [3] was inactive. In addition, in the data set on LoVo [4], the CC50 is more than 200 µM. In the data set on LoVo [5] (setting [8]), this compound showed an EC50 of more than 200 µM. Further, the logP in data set [6] was found to be 3.34.

As to `O=C(O)[C@@H]1CCCN1Cc1cc2ccccc2c(-c2c(O)c(CN3CCC[C@H]3C(=O)O)cc3ccccc23)c1O` (stereo in doubt; (S,S,S)-6) [listing 1 of 2 here], the logP in data set [6] came to 4.28.

As to `Cc1cc2cc3c(C)cc(=O)oc3c(C)c2o1` [TRIOXSALEN], in the data set on LoVo [1], the “Ratio CC50/EC50” value is more than 210. In addition, the Minimum concentration for DNA interstrand cross-linking in data set [2] is less than 0.5 µM. Further, the outcome in the data set on Escherichia coli [3] was inactive. Moreover, in the data set on LoVo [4], the CC50 is more than 200 µM. In the data set on LoVo [5] (setting [8]), this compound came in with an EC50 of 0.94 µM. This compound also came in with a logP in data set [6] of 2.44.

Regarding `COC(=O)[C@@H]1CCCN1Cc1cc2ccccc2c(-c2c(O)c(CN3CCC[C@H]3C(=O)OC)cc3ccccc23)c1O` (stereo in doubt; (R,S,S)-5) [listing 1 of 2 here], the Minimum concentration for DNA interstrand cross-linking in data set [2] was determined as 20 µM. Moreover, in the data set on Escherichia coli [3], the outcome was inactive.

Turning to `O=C(O)[C@@H]1CCCN1Cc1cc2ccccc2c(-c2c(O)c(CN3CCC[C@H]3C(=O)O)cc3ccccc23)c1O` (stereo in doubt; (R,S,S)-6) [listing 1 of 2 here], the result in the data set on Escherichia coli [7] was Active. Also, in data set [2], the Minimum concentration for DNA interstrand cross-linking is 2.5 µM. For the same compound, the result with Escherichia coli [3] was inactive.

On to `O=C(O)[C@@H]1CCCN1Cc1cc2ccccc2c(-c2c(O)c(CN3CCC[C@H]3C(=O)O)cc3ccccc23)c1O` (stereo in doubt; (S,S,S)-6) [listing 2 of 2 here], for which, in the data set with Escherichia coli [7], the outcome was Active. The compound further had a Minimum concentration for DNA interstrand cross-linking in data set [2] of 2.5 µM. In addition, the outcome in the data set on Escherichia coli [3] was inactive.

In the data set on LoVo [4], `O=C(O)[C@@H]1CCCN1Cc1cc2ccccc2c(-c2c(O)c(CN3CCC[C@H]3C(=O)O)cc3ccccc23)c1O` (stereo in doubt; (R,S,S)-6) [listing 2 of 2 here] came in with a CC50 of more than 200 µM. Further, the EC50 with LoVo [5] (setting [8]) was more than 200 µM.

As for `COC(=O)[C@@H]1CCCN1Cc1cc2ccccc2c(-c2c(O)c(CN3CCC[C@H]3C(=O)OC)cc3ccccc23)c1O` (stereo in doubt; (R,S,S)-5) [listing 2 of 2 here], the “Ratio CC50/EC50” value with LoVo [1] is reported as more than 860. This compound also yielded a CC50 with LoVo [4] of more than 200 µM. In the data set with LoVo [5] (setting [8]), this compound came in with an EC50 of 0.23 µM.

What is called CC50 is the concentration giving 50% cytotoxicity. A lower CC50 goes with greater toxicity to the cells. Usually EC50 stands for the concentration giving half of the maximal effect. Higher therefore signals lower potency in that assay. Broadly, the logP is the decadic logarithm of the partition coefficient of the neutral form, usually between octanol and water. A low value points to a more hydrophilic compound.
